Experimental data pooled from the literature.
Compare with care: the assays were run in different laboratories.
HTR1E: 5-hydroxytryptamine receptor 1E (HTR1E, Homo sapiens, UniProt P28566)
APC: Adenomatous polyposis coli protein (APC, Homo sapiens, UniProt P25054)
AVPR2: Vasopressin V2 receptor (AVPR2, Homo sapiens, UniProt P30518)
Palmitoyl-protein thioesterase 1: Palmitoyl-protein thioesterase 1 (Homo sapiens, UniProt P50897)

Compound | target | assay | quantity | value
COc1ccc(CC2NCCc3c2[nH]c2ccc(C)cc32)c(Cl)c1OC (stereo not drawn) | HTR1E | G protein activation, agonist, BRET | EC50 | 2.43 µM
CSc1nccc(C(=O)N[C@@H](CCC(=O)O)C(=O)N[C@@H](Cc2ccc3ccccc3c2)C(=O)N[C@@H](CC(C)C)C(=O)N[C@@H]2C[C@H]2c2ccccc2)n1 | APC | binding, SPR | Kd | 0.38 µM
Cc1nc2n(c(=O)c1CCN1CCC(c3noc4cc(F)ccc34)CC1)CCCC2O (stereo not drawn) | RNA cytidine acetyltransferase (Homo sapiens, UniProt Q9H0A0) | binding, ITC | Kd | 12.8 µM
CCCCCCCC/C=C\CCCCCCCC(=O)O | Myoglobin (MB, Homo sapiens, UniProt P02144, K46M) | binding, absorbance | Kd | 13.1 µM
CC1=NN(/C(=N/c2nnc(C)s2)Nc2ccc(C)c(C)c2)C(c2cccc(-c3ccccc3)c2)S1 (stereo not drawn) | AVPR2 | cAMP, positive allosteric modulator | EC50 | > 50 µM
CN(C)c1ncnc2c1ncn2[C@@H]1O[C@H](CO)[C@@H](O)[C@H]1O | Adenosine receptor A3 (ADORA3, Homo sapiens, UniProt P0DMS8, L264Q) | G protein activation, agonist | EC50 | 3.5 µM
CN1CCC(=C2c3ccccc3Sc3ccccc32)CC1 | HTR1E | G protein activation, agonist, BRET | EC50 | 0.33 µM
CCc1ccc(/N=C(/Nc2nnc(C)s2)N2N=C(C)SC2c2ccc(C)cc2)cc1 (stereo not drawn) | AVPR2 | cAMP, positive allosteric modulator | EC50 | 15.8 µM
C=CCN1C[C@H](C(=O)N(CCCN(C)C)C(=O)NCC)C[C@@H]2c3cccc4[nH]cc(c34)C[C@H]21 | HTR1E | G protein activation, agonist, BRET | EC50 | 1.72 µM
NC(=O)N[C@@H](CCC(=O)O)C(=O)O | Palmitoyl-protein thioesterase 1 | binding, MST | Kd | 1.27 µM
COC(=O)[C@]12CCC(C)(C)C[C@H]1[C@H]1C(=O)C=C3[C@@]4(C)C=C(C#N)C(=O)C(C)(C)[C@@H]4CC[C@@]3(C)[C@]1(C)CC2 | Epidermal growth factor receptor (EGFR, Homo sapiens, UniProt P00533) | binding, MST | Kd | 79 µM
O=C1c2ccccc2-n2c1nc1ccccc1c2=O | Glutathione S-transferase P (GSTP1, Homo sapiens, UniProt P09211) | binding | Kd | 30.1 µM
CSc1ncc(Br)c(C(=O)N[C@@H](CCC(=O)O)C(=O)N[C@@H](Cc2ccc3ccccc3c2)C(=O)N[C@@H](CC(C)C)C(=O)NC2CC2c2ccccc2)n1 (stereo partly drawn) | APC | binding, SPR | Kd | 0.58 µM
CC1=NN(/C(=N/c2nnc(C)s2)Nc2ccc(C)c(C)c2)C(c2ccc(C(C)(C)C)cc2)S1 (stereo not drawn) | AVPR2 | cAMP, positive allosteric modulator | EC50 | > 50 µM
CCN1CCC[C@H]1CNC(=O)c1c(O)c(Cl)cc(Cl)c1OC | HTR1E | G protein activation, agonist, BRET | EC50 | 0.49 µM
OC(c1cc(C(F)(F)F)nc2c(C(F)(F)F)cccc12)C1CCCCN1 (stereo not drawn) | Palmitoyl-protein thioesterase 1 | binding, MST | Kd | 0.226 µM
CC1=NN(/C(=N\c2ccc(C)cc2)Nc2nnc(C)s2)C(c2ccc(C)cc2)S1 (stereo not drawn) | AVPR2 | cAMP, positive allosteric modulator | EC50 | 24.2 µM

Compound | target | assay | quantity | value
CN1CCN(Cc2ccc(CNc3cccc4c3CN(C)N(C3CCC(=O)NC3=O)C4=O)cc2)CC1 (stereo not drawn) | Cereblon/Casein kinase I alpha (CSNK1A1/CRBN, Homo sapiens, UniProt P48729+Q96SW2) | protein level, degrader, luciferase | DC50 | 0.092 µM
CC1=NN(/C(=N/c2nnc(C)s2)Nc2ccc(C)c(C)c2)C(c2cccnc2)S1 (stereo not drawn) | AVPR2 | cAMP, positive allosteric modulator | EC50 | > 50 µM
CC(C)C[C@H](NC(=O)[C@H](Cc1ccc2ccccc2c1)NC(=O)[C@H](CCC(=O)O)NC(=O)c1ccncn1)C(=O)NC1CC1c1ccccc1 (stereo partly drawn) | APC | binding, SPR | Kd | 2.3 µM
CC1=NN(/C(=N/c2nnc(C)s2)Nc2ccc(C)c(C)c2)C(c2ccc(-c3ccccc3C(F)(F)F)cc2)S1 (stereo not drawn) | AVPR2 | cAMP, positive allosteric modulator | EC50 | 36 µM
CCCNC(=O)NS(=O)(=O)c1ccc(Cl)cc1 | Palmitoyl-protein thioesterase 1 | binding, MST | Kd | 0.201 µM
CC(C)=CCNc1ncnc2c1ncn2[C@@H]1O[C@H](CO)[C@@H](O)[C@H]1O | Adenosine receptor A3 (ADORA3, Homo sapiens, UniProt P0DMS8, L264F) | G protein activation, agonist | EC50 | 3.4 µM
CC(C)C[C@H](NC(=O)[C@H](Cc1ccc2ccccc2c1)NC(=O)[C@H](CCC(=O)O)NC(=O)c1cccc([N+](=O)[O-])c1)C(=O)NC1CC1c1ccccc1 (stereo partly drawn) | APC | ligand displacement, FP | IC50 | 41.7 µM
CN(C)CCCN1c2ccccc2Sc2ccc(Cl)cc21 | HTR1E | G protein activation, agonist, BRET | EC50 | 2.08 µM
CC(C)C[C@H](NC(=O)[C@H](CC1CC1)NC(=O)[C@H](CCC(=O)O)NC(=O)c1ccncn1)C(=O)NC1CC1c1ccccc1 (stereo partly drawn) | APC | binding, SPR | Kd | 32 µM
CC1=NN(/C(=N\c2ccc(C(F)(F)F)cc2)Nc2nnc(C)s2)C(c2ccc(C)cc2)S1 (stereo not drawn) | AVPR2 | cAMP, positive allosteric modulator | EC50 | 16.6 µM
CCc1cccc(C(=O)N[C@@H](CCC(=O)O)C(=O)N[C@@H](Cc2ccc3ccccc3c2)C(=O)N[C@@H](CC(C)C)C(=O)NC2CC2c2ccccc2)c1 (stereo partly drawn) | APC | ligand displacement, FP | IC50 | 25.1 µM
CC1=NN(/C(=N/c2nnc(C)s2)Nc2ccc(C)c(C)c2)C(c2ccc(F)cc2)S1 (stereo not drawn) | AVPR2 | cAMP, positive allosteric modulator | EC50 | > 50 µM
Cc1cc(C(=O)N[C@@H](CCC(=O)O)C(=O)N[C@@H](Cc2ccc3ccccc3c2)C(=O)N[C@@H](CC(C)C)C(=O)NC2CC2c2ccccc2)ccn1 (stereo partly drawn) | APC | ligand displacement, FP | IC50 | 40.7 µM
CN1CCN2c3ccccc3Cc3ccccc3C2C1 (stereo not drawn) | HTR1E | G protein activation, agonist, BRET | EC50 | 0.123 µM
CC(C)C[C@H](NC(=O)[C@H](Cc1ccc2ccccc2c1)NC(=O)[C@H](CCC(=O)O)NC(=O)c1cccc(Br)c1)C(=O)NC1CC1c1ccccc1 (stereo partly drawn) | APC | ligand displacement, FP | IC50 | 11.2 µM
CO[C@H]1C[C@@H]2CC[C@@H](C)[C@@](O)(O2)C(=O)C(=O)N2CCCC[C@H]2C(=O)O[C@H]([C@H](C)C[C@@H]2CC[C@@H](OC(=O)C(C)(CO)CO)[C@H](OC)C2)CC(=O)[C@H](C)/C=C(\C)[C@@H](O)[C@@H](OC)C(=O)[C@H](C)C[C@H](C)/C=C/C=C/C=C/1C | Ferroptosis suppressor protein 1 (AIFM2, Homo sapiens, UniProt Q9BRQ8) | binding, ITC | Kd | ~5.28 µM
